RGS4 block: RGS4 inhibitors, primary screen, cell-based, HEK293 M3R inducible RGS4, calcium flux. B-score at 10 µM. 310,000 compounds, 0.45% hits. Regulator of G-protein signaling 4 (Homo sapiens), P49798. Fluo-4 calcium flux; hits give high values; triggered by carbachol at its EC20;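 active = B-score, a plate-corrected calcium signal, over three deviations above library mean, with baseline fluorescence within five deviations of library mean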;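 note: RGS4 expression induced by doxycycline in cells with stable M3 receptor; B-score is computed from the integrated fluorescence ratio over baseline after carbachol; higher B-score means a larger calcium signal and so more RGS4 inhibition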
MrgX1 antag: antagonists of human MrgX1 receptor, primary screen, HEK293 cells, Fluo-4 calcium flux; Mas-related G-protein coupled receptor member X1 (Homo sapiens), Q96LB2; BAM8-22 antagonism; hits give low values; B-score at 10 µM; 310,000 compounds, 1.3% hits; AID 588676, 2011;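 active = calcium-response B-score plate-corrected more than 3 library SD below zero, starting fluorescence within 5 deviations, no agonist response on first addition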;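 note: peak minus trough fluorescence over baseline after final BAM8-22 challenge near maximal dose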
Target sequence (Q96LB2 whole entry, looked up): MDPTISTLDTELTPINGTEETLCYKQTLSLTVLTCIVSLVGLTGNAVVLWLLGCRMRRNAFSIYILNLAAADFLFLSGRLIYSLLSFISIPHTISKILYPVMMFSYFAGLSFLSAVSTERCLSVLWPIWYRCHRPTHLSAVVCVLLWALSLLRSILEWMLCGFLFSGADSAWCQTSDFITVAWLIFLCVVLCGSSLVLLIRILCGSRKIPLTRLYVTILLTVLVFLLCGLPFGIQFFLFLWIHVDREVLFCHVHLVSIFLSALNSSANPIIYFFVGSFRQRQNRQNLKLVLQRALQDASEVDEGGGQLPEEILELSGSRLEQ
MrgX1 agonist: agonists of human MrgX1 receptor, primary screen, HEK293 cells, Fluo-4 calcium flux; Mas-related G-protein coupled receptor member X1 (Homo sapiens), Q96LB2; Fluo-4 calcium fluorescence, agonist mode; hits give high values; B-score at 10 µM; 310,000 compounds, 0.44% hits; AID 588627, 2011;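 active = calcium response B-score plate-corrected fluorescence ratio at least 3 library SD, with starting fluorescence B-score inside 5 SD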
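Material: MrgX1-expressing HEK293 cells / Dosing: compound as first of three additions / Incubation: overnight seeding, then 1 h dark dye loading / Signal: Fluo-4 NW calcium fluorescence / Evaluation: B-scored fluorescence response ratio / Benchmarks: positive and negative control wells on each plate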
RGS4 act: RGS4 potentiators or activators, primary screen, cell-based, HEK293 M3R inducible RGS4, calcium flux | B-score at 10 µM | AID 463111, 2010 | 310,000 compounds, 0.92% hits | carbachol calcium flux Fluo4; hits give low values;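 active = B-score of the integrated calcium signal more than 4 SD below the library mean, with starting fluorescence not abnormally high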;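 note: negative B-score means reduced calcium response which marks RGS4 activation or potentiation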
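Material: Inducible-RGS4 HEK293 cells carrying M3 receptor; also added: carbachol at ECmax as muscarinic agonist stimulus; incubation: compound preincubation 20 min at room temperature before agonist; signal: Fluo4-AM (2 µM) calcium-flux fluorescence, kinetic read; measure: integrated calcium ratio converted to B score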
MrgX1 allo act: positive allosteric modulators of MrgX1, primary screen, HEK293 cells, Fluo-4 calcium flux; FDSS; hits give high values; B-score at 10 µM; 310,000 compounds, 0.63% hits; AID 588675, 2011;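 active = plate-corrected calcium response at least 3 library SD above typical, normal starting fluorescence, not activating the receptor alone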;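 note: compound read alongside a low EC10 to EC30 dose of BAM8-22 agonist; peak minus trough fluorescence over baseline measured at the second addition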
Starred values were filed as active, the others as inactive; i = inactive; nt = no result given. Most compounds without a hit are left out; they make up all but 3.5% or so of the library.

SMILES | RGS4 block | MrgX1 antag | MrgX1 agonist | RGS4 act | MrgX1 allo act
COc1ccc(C(=O)C2CCCN(Cc3cnc(C)s3)C2)cc1OC (stereo unspecified) | i | i | i | i | i
CCOc1cc2c(cc1OCC)-n1cccc1C(c1ccc(C(C)C)cc1)NC2 (stereo unspecified) | i | -5.2* | i | i | i
CC(=O)c1ccc2c(c1)C1C(Cl)C(Sc3ccccc3[N+](=O)[O-])CC1C(c1ccccc1[N+](=O)[O-])N2 (stereo unspecified) | i | i | i | -7.9* | i
C=C(C=O)CC1CC(O)[C@]2(C)OC3C[C@@H]4OC5C[C@]6(C)O[C@]7(C)CCC8OC9C[C@]%10(C)OC(/C(C)=C\CO)C(O)CC%10OC9CC(C)C8OC7CC6O[C@]5(C)C/C=C\C4OC3CC2O1 (stereo partly specified) | nt | i | i | nt | i
Clc1ccc2c(c1)C(OC1CN3CCC1CC3)c1ccccc1CS2 (stereo unspecified) | i | i | i | -8.6* | i
CN1CCN(c2ccc(N)cc2Cl)CC1 | i | -5.3* | i | i | i
O=C1Nc2cc(C(=O)N3CCC4(CC3)OCCO4)ccc2NC1CSCc1cccc(F)c1 (stereo unspecified) | i | i | 42* | i | i
CCCCC/C(=N\O)c1c[nH]c2ccccc12 | i | -6.6* | i | i | i
CC[N+](CC)(CC)CCCOC(=O)C(O)(c1ccccc1)C1CCCCC1 (stereo unspecified) | i | i | i | -8.2* | i
CN1CC2([N+](=O)[O-])CC=C(Cl)C([N+](=O)[O-])(C1)C2 (stereo unspecified) | i | i | i | i | i
COc1ccc(-[n+]2c(-c3ccccc3)cc(-c3ccc(C)cc3)cc2-c2ccccc2)cc1 | i | -6.7* | i | -7.5* | 14*
O=C1C(=O)c2cccc3cccc1c23 | i | i | 27* | i | i
O=C1/C(=C\c2ccccc2)C2OCC=C3CN4CCC56c7ccccc7N1C5C2C3CC46 (stereo unspecified) | i | -6.6* | i | i | i
O=C1OC(c2ccc([N+](=O)[O-])cc2)=N/C1=C/N1CC2CC(C1)c1cccc(=O)n1C2 (stereo unspecified) | i | i | 57* | i | i
O=C(c1ccc2c3c(cccc13)CC2)C1CCCN(CC2CC2)C1 (stereo unspecified) | i | i | i | i | i
Cc1cc(O)c2c(c1)C(=O)C13C(=C2O)C(=O)[C@H]2[C@@H](O)[C@@H]1[C@H]1[C@H](O)[C@@H]3C(=O)C3=C(O)c4c(O)cc(C)cc4C(=O)C312 (stereo partly specified) | nt | i | i | nt | i
O=C1NC(=O)N(c2ccc3c(c2)OCO3)C(=O)/C1=C/c1ccsc1 | i | i | i | i | i
O=C(O)C1Cc2ccccc2N2CCCC12 (stereo unspecified) | i | i | i | i | i
CN(C)CCN(CC1CCCN(Cc2ccccc2F)C1)C(=O)Cc1c(F)cccc1F (stereo unspecified) | i | i | i | i | i
CCN(CC(=O)Nc1ccc(C#N)c(Cl)c1)CC(=O)NC(C)(C)C | i | i | i | i | i
CCOC(=O)C1(CCc2ccccc2)CCN(Cc2cccc3c2OCO3)CC1 | i | i | i | -7.5* | i
CC1(C)C[C@H]2C=C(C=O)[C@]3(C=O)C[C@]3(C)[C@H]2C1 | i | i | 32* | i | i
CCOP(=O)(OCC)C(O)c1ccc(OC)cc1 (stereo unspecified) | i | i | i | i | i
CC1=CC2/C=C(\C)CCC(O)C(O)/C=C/C(=O)C23C(=O)NC(CC(C)C)C3C1C (stereo unspecified) | i | i | i | i | i
O=C(c1ccc2c(c1)N(Cc1ccccc1)CCS2)N1CCC2(CC1)OCCO2 | i | i | i | i | i
COc1cc(N2CCOCC2)ccc1/C=C1\C(=O)NC(=O)N(Cc2ccc3c(c2)OCO3)C1=O | i | i | i | i | 12*

Bioassay records: PubChem, Johns Hopkins Ion Channel Center
